Hits are enriched below; roughly 5.7% of the tested compounds scored in any of these assays.
T cruzi repl = T. cruzi replication inhibition; T. cruzi beta-gal in NIH3T3, luminescence, 90 h; 1.4% of 300,000 active; inhibition, % (test concentration not listed); AID 1885;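 active means mean inhibition across valid replicates above about 55%, limit read from the data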;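 further: signal also drops with host cell toxicity which is not excluded here; 0% = plate median of DMSO wells and 100% = zero luminescence signal; higher percent means less beta-gal luminescence so fewer parasites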
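compound dosing = single 50 nL compound addition per well in DMSO | material = NIH/3T3 host cells with β-galactosidase reporter T. cruzi | input = 5,000 host fibroblasts per well | timing = ≥90 h infection period, 3 h prior cell attachment | read-out basis = percent inhibition of parasite-derived β-gal signal | detection = GalScreen β-gal luminescence, detergent lysis, 60 min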
SKKanGAS inh = blocks kanamycin growth of S. pyogenes SKKanGAS strain | BacTiter-Glo, 6 h | inhibition, % at 7.5 µM | 1.3% of 300,000 active;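 active means mean replicate score, as percent of positive control median, at least 50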;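 further: strain carries kanamycin resistance gene driven by streptokinase promoter and grows in 40 µg/ml kanamycin; loss of luminescence reflects streptokinase promoter inhibition or plain growth inhibition; 0% = median of DMSO wells and 100% = positive control at its reference dose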
Mdm2-MdmX inh = disrupts the human Mdm2-MdmX interaction | SaOS-2 split-luciferase Mdm2/MdmX complementation, luminescence | inhibition, % at 8 µM | 3% of 330,000 active | AID 485346;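 active means inhibition of at least 50% at 8 µM in the primary screen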
Beta cell apopt = blocks beta cell apoptosis; INS-1E cytokine-induced death, ATP luminescence, 48 h; percent of positive-control rescue, neutral wells zero; protection from apoptosis, % (test concentration not listed); 0.8% of 300,000 active;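 active means Every replicate reaches about 75%, or at least half do and their mean reaches it too, limit read from the data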;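 further: 0% = cytokine-treated negative control wells and 100% = positive control rescue; higher means more ATP so stronger rescue from cytokine killing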
Calb FLC = affects C. albicans growth with fluconazole | growth inhibition, % (no concentration beside the values) | 0.57% of 300,000 active | AID 1979 | C. albicans CaCi-2 + fluconazole, Alamar Blue growth, 48 h;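 active means growth inhibition above about 58% in most replicates, limit read from the data, passing the limit was not always enough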;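 further: all wells also contain fluconazole at 8 µg/ml as a sub-toxic cotreatment; 0% = median of DMSO wells and 100% = median of geldanamycin control wells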
CSC inhib = cancer stem cell inhibition | cancer stem cell-like cells viability, luminescence | inhibition, % at 7.5 µM | 1.1% of 300,000 active | AID 2717; in the data active means inhibition above about 75%; tested in HMLE shEcad cells
Mdm2 MdmX conf = human Mdm2/MdmX binding inhibition, confirmed | shares compounds with Mdm2-MdmX inh | luminescent assay | inhibition, % at 8 µM | 55% of 10,000 active | AID 489028; in the data active means inhibition above about 40%
FLuc counter = full-length luciferase inhibition in Mdm2/MdmX counter-screen; SaOS-2 full-length luciferase counterscreen, luminescence; inhibition, % at 8 µM; 77% of 6,200 active; AID 504607; shares compounds with Mdm2-MdmX inh;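 active means mean inhibition at 8 µM reaching about 37%, which flags the compound as non-specific, limit read from the data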;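 further: p53-null SaOS-2 cells with luciferase driven by a doxycycline-inducible promoter; compound on cells about two nights before reading with doxycycline added after day one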
An asterisk follows results filed as active; ? = inconclusive; . = no result shown.

SMILES | T cruzi repl | SKKanGAS inh | Mdm2-MdmX inh | Beta cell apopt | Calb FLC | CSC inhib | Mdm2 MdmX conf | FLuc counter
COc1cccc(OCC(=O)Nc2c3c(nn2-c2ccccc2)CS(=O)(=O)C3)c1 | -4 | 25 | 1 | 3 | 4 | 7 | . | .
CNCc1ccccc1Sc1cc(O)ccc1O | . | . | 91* | -2 | . | . | 19 | .
COc1cc(OC)cc(-c2sc3ccc(OC)cc3c2-c2ccc(OCCN3CCCCC3)cc2)c1 | . | . | 63* | . | . | . | 19 | .
O=C(N/N=C/c1c(O)ccc2ccccc12)c1[nH]ncc1Br | 25 | 14 | 65* | 103* | 46 | 108* | 76* | 41*
Brc1ccc(-c2ccc(/C=N/Nc3nc(N4CCOCC4)nc(N4CCOCC4)n3)o2)cc1 | 14 | 22 | 69* | 13 | 23 | -8 | 29 | .
Cc1cccc(N2CCN(C(=O)c3ccc4[nH]c(C)c(C)c4c3)CC2)c1C | . | . | 60* | -4 | . | 62 | 58* | 71*
COc1ccnc2c1c(=O)n(Cc1ccc(Cl)cc1)c(=O)n2C | 14 | -3 | 16 | 6 | -3 | 15 | . | .
COc1cc2[nH]c(=O)n(CCC(=O)N3CCN(c4cc(Cl)ccc4C)CC3)c(=O)c2cc1OC | 25 | 10 | 75* | 7 | 10 | 0 | 13 | .
COc1ccc(C(=O)c2cnc3ccccc3c2-c2ccccc2)cc1 | 20 | -3 | 57* | -21 | 7 | 18 | 23 | .
Cc1ccc(S(=O)(=O)Nc2ccccc2C(=O)Nc2nc(-c3ccc(F)cc3)cs2)cc1 | -6 | 106* | 86* | 99* | -2 | 0 | 90* | 22
CCOC(=O)C1=C(C)OC(N)=C(C#N)C1c1cc(OC)c2c(c1)OCO2 (stereo not drawn) | -2 | 2 | -1 | -8 | -5 | -3 | . | .
O=C(NNC(=O)c1cc([N+](=O)[O-])ccc1Cl)c1cccnc1 | . | . | 1 | 2 | 37 | 7 | . | .
COCCN(CCOC)S(=O)(=O)c1ccc(C(=O)Nc2sc3c(c2C(N)=O)CCCCC3)cc1 | 4 | 2 | 82* | -8 | -9 | . | 57* | 116*
Cc1ccc(C(=O)c2cc([N+](=O)[O-])ccc2N2CC(C)OC(C)C2)cc1 (stereo not drawn) | -22 | -10 | 42 | 24 | 0 | 49 | . | .
O=C(CCl)Nc1cccc(S(=O)(=O)NC2=NCCCCC2)c1 | . | . | 62* | -18 | . | 61 | 69* | 36
Cc1ccc(C(=O)CN2C(=O)c3ccccc3S2(=O)=O)cc1 | -1 | 29 | 98* | -2 | -1 | 0 | 96* | 23
COCCN=c1scc(-c2cc(OC)c(OC)c(OC)c2)n1/N=C/c1c(C)[nH]c2ccccc12 | 52 | 18 | 59* | 4 | 22 | 115* | 19 | .
CCOc1ccc(CCNC(=O)c2cnc(C)cn2)cc1OCC | -2 | -6 | 14 | -2 | 0 | -9 | . | .
O=c1cnc2ccccc2n1Cc1ccccc1C(F)(F)F | 0 | 3 | 25 | -4 | 1 | -14 | . | .
O=C(O)c1ccccc1C(=O)NNc1ccc(F)cc1F | 6 | 1 | 11 | 2 | -43 | 11 | . | .
N/C(CCS(=O)(=O)c1ccc(Cl)cc1)=N\OC(=O)c1ccc(Cl)cc1 | 16 | -5 | 55* | 0 | 28 | 5 | 18 | .
O=C1C2C(c3ccccc3)CC=CC2[C@H](c2ccc(C(F)(F)F)cc2)N1Cc1ccccc1 (stereo partly drawn) | 36 | 25 | 79* | 21 | 23 | ? | 43* | 63*
Cn1nnnc1Sc1ncnc2scc(-c3cccs3)c12 | . | . | 98* | -84 | . | 57 | 90* | 56*
O=C(N/C=N/OCc1cccc(C(F)(F)F)c1)N1OC[C@@H]2COc3ccc4ccccc4c3[C@@H]21 | 33 | 5 | 1 | 0 | 37 | 23 | . | .
Cc1ccc(Nc2nc(-c3cccnc3)cs2)cc1C | 47 | 0 | -265 | -1 | -3 | 10 | . | .

Assay outcomes as filed in PubChem BioAssay.
